Common to all, as to format: functional
For assay [1], the system named is Mus musculus. The experiment in a line: Gastroprokinetic activity in Swiss Webster mouse assessed as stimulation of gastrointestinal motility by measuring time required to defecation of red fecal pellet at 10 mg/kg, sc incubated for 20 mins by carmine red dye assay. A digest of the protocol:
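Male Swiss Webster mice (5–8 weeks, 25–35 g), singly caged, 5–6 per group. Compound or vehicle was given s.c. 5 min before morphine 10 mg/kg (or vehicle). 20 min after morphine, mice received 0.2 mL of 6% carmine red dye in 0.5% carboxymethyl cellulose orally, set as time 0. Latency to the first red fecal pellet was measured, with a 6 h cut-off. One-way ANOVA followed by Dunnett test.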

Assay [2] relates to Mus musculus. Kind of assay: Gastroprokinetic activity in Swiss Webster mouse assessed as stimulation of gastrointestinal motility by measuring time required to defecation of red fecal pellet at 5 mg/kg, po incubated for 20 mins by carmine red dye assay. A digest of the protocol:
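Male Swiss Webster mice, 5–6 per group, housed singly. Compound or vehicle given s.c. or by oral gavage 5 min before morphine (10 or 5 mg/kg) or vehicle. 20 min after morphine, 0.2 mL of 6% carmine red in 0.5% CMC given orally (time 0). Time to first red pellet recorded, 6-h cutoff. Dunnett-corrected one-way ANOVA.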

Assay [3] has as its system Mus musculus. The experiment in a line: Gastroprokinetic activity in Swiss Webster mouse assessed as stimulation of gastrointestinal motility by measuring time required to defecation of red fecal pellet at 10 mg/kg, po incubated for 20 mins by carmine red dye assay. A digest of the protocol:
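Male Swiss Webster mice (5–8 weeks, 25–35 g), singly caged, 5–6 per group. Compound or vehicle was given by oral gavage 5 min before s.c. morphine (10 or 5 mg/kg) or vehicle. Oral vehicle was also given to naïve and morphine groups. 20 min after morphine, mice received 0.2 mL of 6% carmine red in 0.5% CMC p.o. (time 0). Time to the first red pellet was recorded, with a 6 h cut-off. One-way ANOVA with Dunnett test.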

Each structure is given as a SMILES string.

Consider `CN1CC[C@]23c4c5ccc(O)c4O[C@H]2[C@@H](O)C=C[C@H]3[C@H]1C5` [MORPHINE], for which the Time came to 124 min in the assay on Mus musculus [1], 105 min in the assay with Mus musculus [2] and 115 min in the assay on Mus musculus [3].
